High-throughput results deposited in PubChem BioAssay by Johns Hopkins Ion Channel Center.
KCNK3 block: human KCNK3 channel inhibitors, primary screen, CHO cells, FluxOR thallium flux, B-score. FluxOR fluorescence; hits give low values. 340,000 tested, 0.84% active. Potassium channel subfamily K member 3 (Homo sapiens), O14649. AID 602410, 2012. B-score at 10 µM;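 active = B-score under library mean minus 4 SD, starting fluorescence ratio at most library mean plus 5 SD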;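 also: more negative B-score means stronger inhibition of thallium flux through KCNK3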
KCNQ1 inh: inhibitors of human KCNQ1 channel, primary screen, cell-based, thallium flux, high-throughput; Potassium voltage-gated channel subfamily KQT member 1 (Homo sapiens), P51787; CHO-K1 KCNQ1, FluxOR thallium flux fluorescence; hits give high values; B-score at 10 µM; 310,000 tested, 1.3% active; AID 2642, 2010;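 active = compounds whose thallium flux B-score, printed positive for inhibition, exceeds three library SD while starting fluorescence stays within three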;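 also: channel opened by potassium depolarization with thallium stimulus after 20 min compound exposure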
KCNQ1 pot: potentiators or activators of KCNQ1 channel, primary screen, cell-based, thallium flux, high-throughput | CHO-K1 KCNQ1, thallium flux FluxOR fluorescence; hits give high values | B-score at 10 µM | 310,000 tested, 0.35% active | AID 2648, 2010;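 active = fluorescence ratio B-score, a plate-corrected score, at least three library SD, with initial intensity B-score within 5 SD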
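Assay system: CHO-K1 cells stably expressing KCNQ1. Medium: assay buffer for compound exposure, DMSO matched across wells. Timing: 37 °C overnight plating, 90-min dark dye load, 20-min compound pretreatment. Signal: kinetic FluxOR fluorescence, 10 s baseline plus 110 s post-stimulus.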
Kir21 inh: inhibitors of mouse Kir2.1 inward-rectifier potassium channel. B-score at 10 µM. HEK293-Kir2.1, FluxOR thallium flux fluorescence; hits give low values. AID 1672, 2009. 310,000 tested, 0.85% active;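 active = fluorescence ratio B-score at or below minus 3 SD of library scores, with starting-brightness B-score within 2 SD, cut at about -4.2 in these data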;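 also: channel flux triggered by added potassium and thallium sulfate stimulus; B-score of peak minus minimum fluorescence over baseline after thallium stimulus; more negative B-score means stronger Kir2.1 block with less thallium influx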
hERG rescue: hERG rescue from dofetilide block, primary screen, cell-based, CHO-hERG, FluxOR thallium flux, dofetilide IC70; Voltage-gated inwardly rectifying potassium channel KCNH2 (Homo sapiens), Q12809; 310,000 tested, 0.51% active; activation (rescue from dofetilide block), less the hit threshold, % at 10 µM; AID 1511, 2009; dofetilide IC70 present;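 active = activation above the mean of controls blocked by dofetilide plus 5 SD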;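 also: thallium influx through hERG after potassium depolarization seen as dye fluorescence rise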
KCNK9 block: KCNK9 potassium channel inhibitors, primary screen, HEK293 cells, thallium flux | Potassium channel subfamily K member 9 (Homo sapiens), Q9NPC2 | FluxOR thallium flux fluorescence; hits give low values | B-score at 10 µM | 310,000 tested, 1.2% active;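 active = ratio B-score over 3 SD below the library mean, with starting fluorescence within 5 SD of its mean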;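 also: negative B-score means less thallium flux so channel inhibition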
Target sequence (Q9NPC2 whole entry, looked up): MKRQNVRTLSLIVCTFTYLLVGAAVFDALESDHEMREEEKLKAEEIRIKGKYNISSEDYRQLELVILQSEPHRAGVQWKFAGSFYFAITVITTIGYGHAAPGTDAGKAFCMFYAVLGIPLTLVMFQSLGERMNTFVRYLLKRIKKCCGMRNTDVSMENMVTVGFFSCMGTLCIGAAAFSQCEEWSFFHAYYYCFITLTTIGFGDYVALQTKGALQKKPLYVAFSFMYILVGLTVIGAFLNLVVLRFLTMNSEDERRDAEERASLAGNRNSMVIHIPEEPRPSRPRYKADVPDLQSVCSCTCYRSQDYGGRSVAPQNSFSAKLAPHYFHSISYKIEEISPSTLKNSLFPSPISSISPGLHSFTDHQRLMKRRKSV
KCNK3 confirm: retest of human KCNK3 channel inhibitors, confirmation, CHO cells, FluxOR thallium flux, triplicate. shares compounds with KCNK3 block. FluxOR fluorescence; 0% buffer, 100% carvedilol maximal block. ratio percent of control, % at 10 µM. 2,400 tested, 99% active. AID 651638, 2012;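 active = ratio percent of control, averaged over triplicates, above buffer control mean plus 5 SD, cut at about 64% in these data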;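 also: ratio is the fluorescence rise from min to max over baseline after thallium stimulus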
KCNK3 noninduced: thallium flux inhibition in non-induced cells, primary screen, counter-screen for KCNK3 inhibitor project, cell-based, non-induced KCNK3 line, FluxOR thallium, triplicate. shares compounds with KCNK3 block. non-induced KCNK3 parental cells; hits give low values. thallium flux ratio (lower = more inhibition) at 10 µM. 2,400 tested, 40% active;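 active = thallium flux ratio, averaged over three wells, more than 5 SD below the buffer control mean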;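 also: host cells are CHO cells without KCNK3 induction; ratio is peak minus trough fluorescence over baseline then normalized to buffer controls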
* hit, by the source's call. Sampled rows, rich in hits. Any-hit rate of the full collection: about 3.8%.

Results for COc1cccc(-c2nn(-c3ccc(C)cc3)cc2C(=O)N2CCc3cc(OC)c(OC)cc3C2)c1 ?
KCNK3 block: -9.8*; KCNQ1 inh: inactive; KCNQ1 pot: inactive; Kir21 inh: -0.32; hERG rescue: -23; KCNK9 block: inactive; KCNK3 confirm: 104*; KCNK3 noninduced: 0.14*

What do the screens show for `Cc1nn(C(C)(C)C)c(OC(=O)c2cccs2)c1S(=O)(=O)c1ccccc1`?
KCNK3 block: -10*; KCNQ1 inh: inactive; KCNQ1 pot: inactive; Kir21 inh: 0.01; hERG rescue: -15; KCNK9 block: inactive; KCNK3 confirm: 117*; KCNK3 noninduced: 0.15*

Results for CC(C)(C)c1ccc(C(=O)NCCC(=O)N2CCN(c3ncccn3)CC2)cc1 ?
KCNK3 block: -12*; KCNQ1 inh: inactive; KCNQ1 pot: inactive; Kir21 inh: 0.68; hERG rescue: -6; KCNK9 block: inactive; KCNK3 confirm: 86*; KCNK3 noninduced: inactive

Results for CC(C)(C)OC(=O)NCCc1nnc(SCC(N)=O)o1 ?
KCNK3 block: inactive; KCNQ1 inh: inactive; KCNQ1 pot: inactive; Kir21 inh: 1.1; hERG rescue: -20; KCNK9 block: inactive

Results for O=C(CN1C(=O)c2cccnc2Oc2ccc(Cl)cc21)NCCCc1ccccc1 ?
KCNK3 block: inactive; KCNQ1 inh: inactive; KCNQ1 pot: inactive; Kir21 inh: 0.15; hERG rescue: -10; KCNK9 block: inactive

Results for Nc1nnn(CC(=O)N/N=C/c2cccc(Cl)c2)n1 ?
KCNK3 block: inactive; KCNQ1 inh: inactive; KCNQ1 pot: inactive; Kir21 inh: 1.9; hERG rescue: -6; KCNK9 block: inactive

How did Cc1ccc(C(=O)Nc2nc(C)c(C(=O)Nc3ccc4c(c3)CCC4)s2)cc1 do in these assays?
KCNK3 block: inactive; KCNQ1 inh: inactive; KCNQ1 pot: inactive; Kir21 inh: 3; hERG rescue: -9; KCNK9 block: inactive

What do the screens show for `CCN(C(=O)COC(=O)CSc1cc(C)c2ccccc2n1)c1ccccc1`?
KCNK3 block: -9.6*; KCNQ1 inh: inactive; KCNQ1 pot: inactive; Kir21 inh: -1.1; hERG rescue: -15; KCNK9 block: inactive; KCNK3 confirm: 97*; KCNK3 noninduced: inactive

What do the screens show for `CCSc1nc2c(c(-c3ccc(C)o3)c1C#N)CCCC2`?
KCNK3 block: -8.8*; KCNQ1 inh: inactive; KCNQ1 pot: inactive; Kir21 inh: -1.6; hERG rescue: -7; KCNK9 block: -6.7*; KCNK3 confirm: 96*; KCNK3 noninduced: inactive

How did O=C(COC(=O)c1c[nH]c2ccccc12)NC1CCCCC1 do in these assays?
KCNK3 block: inactive

How did CCCn1nc(C(=O)Nc2nnc(CC)s2)c2ccccc2c1=O do in these assays?
KCNK3 block: inactive; KCNQ1 inh: inactive; KCNQ1 pot: inactive; Kir21 inh: 0.02; hERG rescue: -18; KCNK9 block: inactive

What do the screens show for `COc1ccc(C(=O)NCC(=O)N/N=C/c2cccc(OC(=O)c3ccco3)c2)cc1OC`?
KCNK3 block: inactive; KCNQ1 inh: inactive; KCNQ1 pot: inactive; Kir21 inh: 1.2; hERG rescue: -8; KCNK9 block: inactive
